Assay results as given in PMC2863310 (Pigment cell & melanoma research, 2009).
Residues, ends and D or L forms follow the SMILES beside them. *: point of attachment. Cbz = O=C(OCc1ccccc1)*

Columns and labels:
Siah2 [1] = target: T1, Siah2 (Mus musculus, UniProt Q06986); test: In vivo auto-ubiquitination of Siah2 in 293T cells; assay type: cell-based; conditions: MEN 25 µM or MG132 40 µM, 6 h
T1 sequence (Q06986 1-325): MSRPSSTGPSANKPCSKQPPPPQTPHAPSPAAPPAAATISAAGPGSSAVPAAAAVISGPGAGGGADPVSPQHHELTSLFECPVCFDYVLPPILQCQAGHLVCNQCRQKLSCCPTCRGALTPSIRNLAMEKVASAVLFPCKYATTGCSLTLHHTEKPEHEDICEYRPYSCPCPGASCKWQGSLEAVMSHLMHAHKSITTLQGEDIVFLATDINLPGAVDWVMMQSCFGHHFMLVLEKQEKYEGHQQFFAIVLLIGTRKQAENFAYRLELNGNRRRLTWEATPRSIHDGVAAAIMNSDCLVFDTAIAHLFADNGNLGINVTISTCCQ
How it was run: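 293T cells (DMEM, 10% BS) were co-transfected with Flag-Siah2 with or without HA-ubiquitin and treated 24 h later. Cells were lysed in 2% SDS/TBS at 95°C for 10 min, diluted ninefold in 1% Triton X-100/2 mM EDTA, sonicated, precleared with protein G and clarified. Anti-Flag immunoprecipitation used 2 mg protein overnight at 4°C. After stringent washes, 8% SDS-PAGE was blotted with anti-HA and reprobed with anti-Flag.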

GST-RNF5 [2] = target: T2, GST-RNF5 (Homo sapiens, UniProt Q99942); test: Meso Scale electro-chemiluminescent RNF5 ubiquitination assay; assay type: biochemical
How it was run: (§1)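 Electrochemiluminescent format. GST-Siah2 or GST-RNF5 (5 pM final) is adsorbed onto glutathione-coated wells. Test compound is added in 100% DMSO. Reaction is started with a pre-charged ubiquitin-E1-E2 mix and runs 1 h at room temperature, then is stopped by Tris-buffered washes. SULFO-Tag antibody to ubiquitinated proteins is added and the signal is read. Library tested at 100 µM; hits confirmed by dose-response curves.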

HIF-1α [3] = test: HIF-1α protein level in 293T cells; assay type: cell-based; conditions: hypoxia 1% O2, 5 h
Siah2 [4] = target: T1, Siah2; test: Siah steady-state levels in transfected 293T cells; assay type: cell-based
How it was run: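 293T cells (DMEM, 10% BS) were transiently transfected with HA-Siah2 or Flag-Siah1a (1 µg) by calcium phosphate or Lipofectamine. They were treated 24 h later with test compound at several concentrations, with DMSO as control. Lysates were immunoblotted for the tag with β-actin as loading control, using fluorescent secondary antibodies and infrared scanning.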

PHD3 = PHD3 level and half-life; assay type: cell-based, mouse
How it was run: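 Immortalized MEFs are kept in 10% FBS with 0.1 mM non-essential amino acids and 0.2 mM 2-mercaptoethanol. Cells get test compound (25 µM), with or without 5 mM N-acetyl L-cysteine. PHD3 is blotted after 1% O2, 5 h; Spry2 under normoxia; HIF-1α in nuclear extracts. β-actin/lamin A are loading controls. For half-life, cycloheximide (20 µg/ml) is added after 5 h hypoxia and cells are harvested over time.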

Siah1 = target: T3, Siah1 (Mus musculus, UniProt P61092); test: Siah1 ubiquitin ligase activity; assay type: biochemical
T3 sequence (P61092 1-282): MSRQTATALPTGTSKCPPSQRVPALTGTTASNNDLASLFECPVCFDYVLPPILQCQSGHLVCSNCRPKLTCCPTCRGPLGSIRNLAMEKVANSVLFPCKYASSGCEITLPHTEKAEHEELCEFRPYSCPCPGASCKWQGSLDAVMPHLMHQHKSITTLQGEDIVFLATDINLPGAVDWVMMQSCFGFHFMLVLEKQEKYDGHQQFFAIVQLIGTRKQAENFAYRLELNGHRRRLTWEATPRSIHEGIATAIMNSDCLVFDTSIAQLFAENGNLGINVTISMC

GST-Siah2 [5] = target: T4, GST-Siah2 (Mus musculus, UniProt Q06986); test: Meso Scale electro-chemiluminescent Siah2 self-ubiquitination assay; assay type: biochemical
T4 sequence (Q06986 1-325): T1 sequence (Q06986 1-325)
How it was run: as §1

SW1 melanoma cells = test: Semi-quantitative RT-PCR of HIF-1α and VEGF transcripts; assay type: cell-based, mouse
GST-RNF5 [6] = target: T2, GST-RNF5; test: In vitro ubiquitination assay, Western blot with anti-ubiquitin; assay type: biochemical; conditions: 100 µM
How it was run: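 Bacterially expressed GST-RNF5 was purified on glutathione resin. The reaction buffer was 50 mM Tris-HCl pH 8.0, 5 mM MgCl2, 0.5 mM DTT and 2 mM NaF, with HA-ubiquitin (2 µg), 2 mM ATP, E1 (50 ng) and purified His-UbcH5b E2 (250 ng). Test compound was present at 100 µM, and reactions ran 45 min at 37°C.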

SPRY2 = test: Spry2 expression in 293T cells transfected with Myc-Spry2 and HA-Siah2; assay type: cell-based; conditions: 5 h
HIF-1α [7] = test: HIF-1α protein level in SW1 melanoma cells; assay type: cell-based; conditions: SW1 mouse melanoma cells, hypoxia 1% O2, 5 h
GST-Siah2 [8] = target: T4, GST-Siah2; test: In vitro protein-binding assay of GST-Siah2 with PHYL or Spry2
How it was run: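 GST-Siah2 was affinity-purified onto glutathione-Sepharose 4B beads. Spry2 and PHYL were made by coupled in vitro transcription/translation in reticulocyte lysate with [35S]-methionine and mixed with the GST fusion on glutathione beads. Bound protein was resolved on 12% SDS-PAGE and detected by autoradiography.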

UACC903 melanoma tumors = test: UACC903 melanoma xenograft in nude mice; assay type: in vivo, mouse
How it was run: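 UACC903 cells (1 × 10^6 in 100 µl PBS) are injected s.c. into the flank of 4-week-old male nude mice. From 1 week, test compound (2, 5 or 10 mg/kg; 0.1% DMSO final) is given i.p. twice weekly for 4 weeks, with tumors measured twice weekly. Harvested tumors: Z-fix, IHC for HIF-1α/pERK (HRP polymer, DAB, hematoxylin), TUNEL (peroxidase kit), and pERK/total ERK immunoblots.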

UACC903 melanoma cells = test: Spry2 and pERK levels in UACC903 melanoma cells; assay type: cell-based, human; conditions: 5 h
How it was run: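 UACC903 human melanoma cells are treated 5 h with a concentration series of test compound. Blots are probed overnight at 4°C and detected with fluorescent secondary antibodies. Total ERK or β-actin serves as loading control.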

[9] = system: Human Microvascular Endothelial Cells (HMVEC); test: HMVEC tube formation with conditioned medium of treated SW1 cells; assay type: cell-based; conditions: medium from SW1 cells treated 10 h under hypoxia; read after 16 h
GST-Siah2 [10] = target: T4, GST-Siah2; test: In vitro ubiquitination assay, Western blot with anti-ubiquitin; assay type: biochemical
How it was run: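 GST-Siah2 (with GST-RNF5 and GST-Siah2 RING mutant in parallel), bacterially expressed, glutathione-purified. Reactions on glutathione beads in 50 mM Tris-HCl pH 8.0, 5 mM MgCl2, 0.5 mM DTT, 2 mM NaF, with HA-ubiquitin (2 µg), 2 mM ATP, E1 (50 ng) and His-UbcH5b (250 ng), 45 min, 37°C, with shaking. Test compound at 100 µM or a concentration series. Read-out: 8% SDS-PAGE, anti-ubiquitin blot; anti-GST for input.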

VEGF = VEGF secretion from SW1 melanoma cells; assay type: cell-based, mouse; conditions: 10 h, ELISA

T2 sequence (Q99942 whole entry): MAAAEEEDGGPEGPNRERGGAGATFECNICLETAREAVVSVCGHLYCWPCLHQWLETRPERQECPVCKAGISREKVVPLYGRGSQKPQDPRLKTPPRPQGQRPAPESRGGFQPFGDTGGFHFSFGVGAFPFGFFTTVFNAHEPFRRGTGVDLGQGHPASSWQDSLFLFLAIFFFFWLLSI

## CC(C)C[C@@H](C=O)NC(=O)[C@H](CC(C)C)NC(=O)[C@H](CC(C)C)NC(=O)OCc1ccccc1 [MG132] (Cbz-Leu-Leu-Leu-aldehyde)
Siah2 [1]
  Siah2 ubiquitination in vivo: increased the ubiquitinated and unubiquitinated forms of Siah2

## CC1=CC(=O)c2ccccc2C1=O [compound 1, menadione]
GST-RNF5 [2]
  IC50: > 100 µM
HIF-1α [3]
  HIF-1α expression: reduced the expression of HIF-1α in a dose-dependent manner
Siah2 [4]
  steady-state levels of Siah2 / Siah1a: increase the steady-state levels of Siah2
PHD3; MEF cells, 25 µM with 5 mM N-acetyl cysteine
  stabilization of PHD3 or Spry2, effect on HIF-1α, in presence of ROS scavenger: not affected
PHD3; MEF cells, hypoxia 1% O2, 5 h, increasing concentrations
  steady state levels of endogenous PHD3: corresponding increase in the steady state levels of endogenous PHD3
PHD3; Siah2 KO and Siah2/Siah1a DKO MEF, 25 µM
  increase of PHD3 or Spry2 expression in Siah KO cells: attenuated in the Siah2 KO and completely abolished in the Siah2/1a DKO cells
Siah1
  Siah1 ubiquitin ligase activity: attenuated Siah1 ubiquitin ligase activity
GST-Siah2 [5]
  IC50: 20 µM
SW1 melanoma cells
  level of HIF-1α transcripts: did not alter the level of HIF-1α transcripts
  transcription of VEGF: inhibited the transcription of the HIF-1α target gene, VEGF
GST-RNF5 [6]
  RNF5 self-ubiquitination in vitro: did not reduce RNF5 self-ubiquitination activity
SPRY2
  Siah2-dependent decrease in SPRY2 expression: attenuated Siah2-dependent decrease in SPRY2 expression
HIF-1α [7]
  HIF-1α expression: effectively reduced the level of HIF-1α expression
GST-Siah2 [8]
  association of Siah2 with PHYL or Spry2: without affecting the association with PHYL or Spry2
UACC903 melanoma tumors; IHC and immunoblot of xenograft tumors
  pERK levels in tumors: effectively reduced the levels of pERK
UACC903 melanoma tumors; IHC of xenograft tumors
  HIF-1α expression in tumors: lower levels of HIF-1α expression
UACC903 melanoma tumors; xenograft tumors
  degree of apoptosis in tumors (TUNEL): found to be higher
UACC903 melanoma cells
  ERK activity / phosphorylation: ERK activity was decreased
  SPRY2 level: increase in SPRY2 level
[9]
  tube formation of HMVEC cells: dose-dependent decrease in tube formation
Siah2 [1]
  Siah2 ubiquitination in vivo: effectively inhibits Siah2 ubiquitination in vivo
GST-Siah2 [10]; 100 µM, new lots of compounds, Western blot
  Siah2 auto-ubiquitination in vitro: strongest degree of Siah2 inhibition
GST-Siah2 [10]; GST-Siah2 on glutathione beads, increasing concentrations
  Siah2 auto-ubiquitination in vitro, dose dependence: attenuated in a dose-dependent manner
VEGF
  level of VEGF secreted: proportionally reduced
